Measurements taken from PMC5600879 (Journal of computer-aided molecular design, 2014).

Tests used:
Assay type in all cases: cell-based, human
[1] = Raji cell viability by Trypan Blue staining; conditions: human, Raji cells
Procedure, shortened: (§1)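 Raji cells incubated 48 h at 37 °C in RPMI-1640 with 10 % FCS, n-butyric acid (4 mmol), TPA (32 pmol), and test compound at 0.32, 3.2, 16 or 32 nmol (10- to 1,000-fold of TPA). Viability was scored by Trypan Blue staining, and viability above 60 % was required to count as non-cytotoxic. Each concentration was run three times and averaged.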

[2] = test system: TPA-induced EBV-EA expression in Raji cells; experiment: EBV-EA activation assay; conditions: for LogCurvP: log10 transformed response fingerprint (CurveP) of the four-dose EBV-EA data; for Exp. Act.: class from experimental LogCurvP, threshold 1.25
Raji cells = experiment: Raji cell viability by Trypan Blue staining; conditions: value in parentheses at 32 (1,000-fold of TPA); Trypan Blue staining
Procedure, shortened: as §1

Row | SMILES | viability at 48 h, 32 nmol [1] | LogCurvP [2] | Exp. Act. [2] | EBV-EA inhibition potency, comparison in words [2] | viability percentages of Raji cells (Raji cells)
1 | COc1cccc(CN(C)C(=O)/C=C/c2cccc(O)c2)c1 [Compound 1, (E)-3-(3-hydroxyphenyl)-N-(3-methoxybenzyl)-N-methylacrylamide] | > 60% | 1.04 | – | – | –
2 | CN(Cc1cccc(O)c1)C(=O)/C=C/c1cccc(O)c1 [Compound 2, (E)-N-(3-hydroxybenzyl)-3-(3-hydroxyphenyl)-N-methylacrylamide] | > 60% | 1.04 | Marginal active (active/marginally active threshold at LogCurvP = 1.25) | – | –
3 | COc1cccc(/C=C/C(=O)NCc2cccc(OC)c2)c1 [Compound 3, (E)-N-(3-methoxybenzyl)-3-(3-methoxyphenyl)acrylamide] | > 60% | 1.04 | Marginal active (active/marginally active threshold at LogCurvP = 1.25) | – | –
4 | O=C(/C=C/c1cccc(O)c1)NCc1cccc(O)c1 [Compound 4, (E)-N-(3-hydroxybenzyl)-3-(3-hydroxyphenyl)acrylamide] | > 60% | 1.04 | Marginal active (active/marginally active threshold at LogCurvP = 1.25) | – | –
5 | COc1ccc(O)c(C(=O)/C=C/c2cccc(OC)c2OC)c1 [Compound 5, (E)-3-(2,3-dimethoxyphenyl)-1-(2-hydroxy-5-methoxyphenyl)prop-2-en-1-one] | > 60% | 1.43 | Active | – | –
6 | COc1ccc2c(c1)C(=O)CC(c1cccc(O)c1O)O2 (stereo not shown) [Compound 6, 2-(2,3-dihydroxyphenyl)-6-methoxychroman-4-one] | > 60% | 1.43 | Active | – | –
7 | O=C(/C=C/c1cccc(O)c1O)c1cc(O)ccc1O [Compound 7, (E)-3-(2,3-dihydroxyphenyl)-1-(2,5-dihydroxyphenyl)prop-2-en-1-one] | > 60% | 1.43 | Active | less potent than its ring-closed analog 9 | –
8 | COc1ccc2oc(-c3ccc(OC)c(OC)c3)cc(=O)c2c1 [Compound 8, 2-(3,4-dimethoxyphenyl)-6-methoxy-4H-chromen-4-one] | > 60% | 1.43 | Active | – | –
9 | O=c1cc(-c2ccc(O)c(O)c2)oc2ccc(O)cc12 [Compound 9, 2-(3,4-dihydroxyphenyl)-6-hydroxy-4H-chromen-4-one] | > 60% | 1.43 | Active | most potent analog among the tested compounds | –
10 | COc1ccc2oc(-c3ccc(O)c(OC)c3)cc(=O)c2c1 [Compound 10, 2-(4-hydroxy-3-methoxyphenyl)-6-methoxy-4H-chromen-4-one] | > 60% | 1.43 | Active | – | –
11 | COc1ccc2oc(-c3ccc(O)c(O)c3)cc(=O)c2c1 [Compound 11, 2-(3,4-dihydroxyphenyl)-6-methoxy-4H-chromen-4-one] | > 60% | 1.43 | Active | – | –
12 | COc1ccc(CCNC(=O)/C=C/c2ccc3c(c2)OCO3)cc1OC [Compound 13, (E)-3-(benzo[d] [1, 3]dioxol-5-yl)-N-(3,4-dimethoxyphenethyl)acrylamide] | – | 1.04 | Marginal active (active/marginally active threshold at LogCurvP = 1.25) | – | > 60%
13 | O=C(/C=C/c1ccc2c(c1)OCO2)NCCc1ccc(Cl)cc1 [Compound 14, (E)-3-(benzo[d] [1, 3]dioxol-5-yl)-N-(4-chlorophenethyl)acrylamide] | – | 0.85 | Marginal active (active/marginally active threshold at LogCurvP = 1.25) | – | > 60%
14 | O=C(/C=C/c1ccc2c(c1)OCO2)NCCCc1ccccc1 [Compound 15, (E)-3-(benzo[d] [1, 3]dioxol-5-yl)-N-(3-phenylpropyl)acrylamide] | – | 1.04 | Marginal active (active/marginally active threshold at LogCurvP = 1.25) | – | > 60%
15 | CN(C)CCCNC(=O)/C=C/c1ccc2c(c1)OCO2 [Compound 16, (E)-3-(benzo[d] [1, 3]dioxol-5-yl)-N-(3-(dimethylamino)propyl)acrylamide] | – | 0.85 | Marginal active (active/marginally active threshold at LogCurvP = 1.25) | – | > 60%
16 | COC(=O)COc1cccc2ccccc12 [Compound 17, Methyl 2-(naphthalen-1-yloxy)acetate] | > 60% | 1.04 | Marginal active (active/marginally active threshold at LogCurvP = 1.25) | – | –
17 | O=C(O)COc1cccc2ccccc12 [Compound 18, 2-(naphthalen-1-yloxy)acetic acid] | > 60% | 1.04 | Marginal active (active/marginally active threshold at LogCurvP = 1.25) | – | –
18 | COc1cc(/C=C/C(=O)CC(=O)/C=C/c2ccc(O)c(OC)c2)ccc1O [Curcumin, reference compound] | > 60% | 1.43 | Active | – | –
